Where “and” joins values, the source holds several entries; their conditions need not be identical. Equal entries are not always repeated.
Experiments:
[1] = tested on: Plasmodium falciparum; assay: Inhibition of Plasmodium falciparum protein farnesyltransferase at 50 nM by scintillation proximity assay
[2] = tested on: Plasmodium falciparum; assay: Antimalarial activity against Plasmodium falciparum K1; assay type: functional; conditions: read-out: ED50 (the source's name)
Outline: (§1)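 Asynchronous culture in type A+ erythrocytes at 0.5% parasitemia and 0.5% hematocrit, grown in RPMI-1640 with 20% heat-inactivated human A+ plasma. Compound was serially diluted from a top final 5 µM, with DMSO vehicle as 100% growth. Plates ran 48 h at 37 °C under 5% CO2/5% O2/90% N2, then [3H]-hypoxanthine (0.3 µCi) for 24 h. Filter-harvested counts were corrected for the uninfected-RBC background. ED50 by linear regression; duplicates averaged.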

[3] = tested on: Plasmodium falciparum; assay: Inhibition of Plasmodium falciparum protein farnesyltransferase at 5 nM by scintillation proximity assay
[4] = tested on: Plasmodium falciparum; assay: Antimalarial activity against Plasmodium falciparum 3D7; assay type: functional; conditions: read-out: ED50 (the source's name); outline: as §1
[5] = tested on: Plasmodium falciparum; assay: Inhibition of Plasmodium falciparum protein farnesyltransferase at 0.5 nM by scintillation proximity assay

inhibition [1]	EC50 ([2]; Plasmodium falciparum, K1)	inhibition [3]	EC50 ([4]; Plasmodium falciparum, 3D7)	inhibition [5]	EC50 [2]	EC50 [4]	Structure (SMILES)
95%	490 nM	89%	105 nM	–	–	–	Cn1cncc1CN1CC(N(Cc2cccnc2)S(=O)(=O)c2ccccn2)Cc2cc(C#N)ccc21 (stereo not given)
97%	600 nM	66%	140 nM	–	–	–	Cc1nn(-c2ccccc2)nc1CN(C1Cc2cc(C#N)ccc2N(Cc2cncn2C)C1)S(=O)(=O)c1ccccn1 (stereo not given)
96%	–	77%	1880 nM	46%	–	–	Cn1cncc1CN1CC(N(CCN2C(=O)c3ccccc3C2=O)S(=O)(=O)c2ccccn2)Cc2cc(C#N)ccc21 (stereo not given)
94%	2800 nM	62%	450 nM	–	–	–	Cc1oncc1CN(C1Cc2cc(C#N)ccc2N(Cc2cncn2C)C1)S(=O)(=O)c1ccccn1 (stereo not given)
99%	–	93%	100 nM	48%	–	–	COC(=O)N1CCC(CN(C2Cc3cc(C#N)ccc3N(Cc3cncn3C)C2)S(=O)(=O)c2cccnc2)CC1 (stereo not given)
99%	–	84%	230 nM	25%	–	–	COC(=O)NCCCCN(C1Cc2cc(C#N)ccc2N(Cc2cncn2C)C1)S(=O)(=O)c1ccccn1 (stereo not given)
100%	–	100%	40 nM	77%	–	–	CCS(=O)(=O)c1ccc(CN(C2Cc3cc(C#N)ccc3N(Cc3cncn3C)C2)S(=O)(=O)c2cn(C)cn2)cc1 (stereo not given)
62%	–	10%	–	1%	–	–	COC(=O)c1ccc(CN(C2Cc3cc(C#N)ccc3N(Cc3cncn3C)C2)S(=O)(=O)c2cn(C)cn2)cc1 (stereo not given)
18%	–	6%	–	0%	–	–	Cn1cncc1CN1CC(N(CC2CCNCC2)S(=O)(=O)c2ccccn2)Cc2cc(C#N)ccc21 (stereo not given)
–	–	–	–	–	18 nM	18 nM	Cn1cnc(S(=O)(=O)N(Cc2ccccc2F)C2Cc3cc(C#N)ccc3N(Cc3cncn3C)C2)c1 (stereo in doubt; 110) [listing 1 of 2 here]
92%	3600 nM	63%	820 nM	–	–	–	Cn1cncc1CN1CC(N(CCCCN2C(=O)c3ccccc3C2=O)S(=O)(=O)c2ccccn2)Cc2cc(C#N)ccc21 (stereo not given)
26%	–	9%	2900 nM	6%	–	–	COC(=O)N(Cc1ccccc1F)C1Cc2cc(C#N)ccc2N(Cc2cncn2C)C1 (stereo not given)
98%	18 nM	97%	14 nM	–	–	–	Cn1cnc(S(=O)(=O)N(CCN2C(=O)c3ccccc3C2=O)C2Cc3cc(C#N)ccc3N(Cc3cncn3C)C2)c1 (stereo not given)
90%	850 nM	52%	850 nM	–	–	–	Cn1cncc1CN1CC(N(Cc2cccc(-n3cccn3)c2)S(=O)(=O)c2ccccn2)Cc2cc(C#N)ccc21 (stereo not given)
97%	–	55%	830 nM	13%	–	–	Cc1ccsc1S(=O)(=O)N(Cc1ccc(S(C)(=O)=O)cc1)C1Cc2cc(C#N)ccc2N(Cc2cncn2C)C1 (stereo not given)
98%	–	87%	850 nM	13%	–	–	Cc1c(S(=O)(=O)N(Cc2cc(Br)ccc2F)C2Cc3cc(C#N)ccc3N(Cc3cncn3C)C2)ncn1C (stereo not given)
97%	617 nM	69%	143 nM	–	–	–	Cn1cncc1CN1CC(N(Cc2cccc(-n3cccc3)c2)S(=O)(=O)c2ccccn2)Cc2cc(C#N)ccc21 (stereo not given)
–	–	66%	340 nM	13%	–	–	Cn1cncc1CN1CC(N(Cc2ccccc2F)C(=O)c2cnns2)Cc2cc(C#N)ccc21 (stereo not given)

inhibition [1]	EC50 ([2]; Plasmodium falciparum, K1)	inhibition [3]	EC50 ([4]; Plasmodium falciparum, 3D7)	inhibition [5]	EC50 [2]	EC50 [4]	Structure (SMILES)
22%	–	15%	2700 nM	0%	–	–	Cn1cnc(CN2CC(N(CC3CCN(C(=O)OC(C)(C)C)CC3)S(=O)(=O)c3ccccn3)Cc3cc(-c4ccccc4)ccc32)c1 (stereo not given)
93%	–	–	120 nM	–	–	–	Cn1cnc(S(=O)(=O)N(Cc2ccccc2)C2Cc3cc(C#N)ccc3N(Cc3cnc[nH]3)C2)c1 (stereo not given)
100%	–	99%	–	65%	–	–	Cn1cnc(S(=O)(=O)N(Cc2ccccc2F)C2Cc3cc(C#N)ccc3N(Cc3cncn3C)C2)c1 (stereo in doubt; 110) [listing 2 of 2 here]
–	–	88%	75 nM	39%	–	–	Cn1cncc1CN1CC(N(Cc2ccccc2F)C(=O)c2c[nH]cn2)Cc2cc(C#N)ccc21 (stereo not given)
84%	690 nM	39%	750 nM	–	–	–	Cn1cncc1CN1CC(N(Cc2ccc(C(F)(F)F)o2)S(=O)(=O)c2ccccn2)Cc2cc(C#N)ccc21 (stereo not given)
94%	–	–	120 nM	–	–	–	C=C(Br)CN(C1Cc2cc(C#N)ccc2N(Cc2cnc[nH]2)C1)S(=O)(=O)c1cn(C)cn1 (stereo not given)
96%	–	76%	–	12%	–	–	Cn1cnc(S(=O)(=O)N(Cc2ccccc2F)C2Cc3cc(C#N)ccc3N(Cc3cncn3C)C2)c1 (stereo in doubt; 212) [listing 1 of 2 here]
69%	–	20%	1200 nM	12%	–	–	CNC(=O)c1ccc2c(c1)CC(N(CC(=O)NC(C)(C)C)S(=O)(=O)c1cn(C)cn1)CN2Cc1cncn1C (stereo not given)
96%	–	67%	600 nM	8%	–	–	Cn1cncc1CN1CC(N(Cc2ccc(S(C)(=O)=O)cc2)S(=O)(=O)c2cccc(F)c2)Cc2cc(C#N)ccc21 (stereo not given)
96%	–	67%	38 nM	15%	–	–	COC(=O)N1CCC(CN(C2Cc3cc(C#N)ccc3N(Cc3cncn3C)C2)S(=O)(=O)c2nccn2C)CC1 (stereo not given)
35%	–	2%	> 5000 nM	0%	–	–	CCC(C)NC(=O)c1ccc2c(c1)CC(N(CC(=O)NC(C)(C)C)S(=O)(=O)c1cn(C)cn1)CN2Cc1cncn1C (stereo not given)
56%	–	19%	290 nM	11%	–	–	COCC(=O)N(Cc1ccccc1F)C1Cc2cc(C#N)ccc2N(Cc2cncn2C)C1 (stereo not given)
99%	–	90%	390 nM	30%	–	–	Cn1cnc(S(=O)(=O)N(Cc2ccc(S(=O)(=O)c3ccccc3)cc2)C2Cc3cc(C#N)ccc3N(Cc3cncn3C)C2)c1 (stereo not given)
97%	–	76%	640 nM	10%	–	–	CCS(=O)(=O)c1ccc(CN(C2Cc3cc(C#N)ccc3N(Cc3cncn3C)C2)S(=O)(=O)c2ncn(C)c2C)cc1 (stereo not given)
33%	–	10%	860 nM	0%	–	–	Cn1cnc(CN2CC(N(CC3CCN(C(=O)OC(C)(C)C)CC3)S(=O)(=O)c3cn(C)cn3)Cc3cc(-c4ccccc4)ccc32)c1 (stereo not given)
–	–	–	–	–	500 nM	580 nM	Cn1cnc(S(=O)(=O)N(Cc2ccccc2F)C2Cc3cc(C#N)ccc3N(Cc3cncn3C)C2)c1 (stereo in doubt; 212) [listing 2 of 2 here]
–	–	16%	2700 nM	0%	–	–	CN(C)CC(=O)N(Cc1ccccc1F)C1Cc2cc(C#N)ccc2N(Cc2cncn2C)C1 (stereo not given)
59%	–	1%	4600 nM	0%	–	–	Cn1cnc(S(=O)(=O)N(CC(=O)NC(C)(C)C)C2Cc3cc(C(=O)NCc4ccccc4)ccc3N(Cc3cncn3C)C2)c1 (stereo not given)

Structure (SMILES)	inhibition [1]	EC50 ([2]; Plasmodium falciparum, K1)	inhibition [3]	EC50 ([4]; Plasmodium falciparum, 3D7)	inhibition [5]	EC50 [2]	EC50 [4]
COC(=O)N1CCC(CN(C2Cc3cc(C#N)ccc3N(Cc3cncn3C)C2)S(=O)(=O)c2ccccn2)CC1 (stereo not given)	98% and 100% (2×)	–	–	–	–	–	–
